Three compounds from ChEMBL document CHEMBL3751758, “Cysteine-Rich Peptide Family with Unusual Disulfide Connectivity from Jasminum sambac” (J Nat Prod, 2015) can be followed below.

Activity calls are given as the source filed them. The calls are words filed in the database; no cut-off is given here. Bridge positions count the residues as written; N and C are the ends. Peptide text beside a SMILES is read from it. Where only a bound is given, the exact number is not on record here.

The target of one series is T1, Carboxypeptidase A1 (Homo sapiens, UniProt P15085).
T1 sequence (P15085 whole entry): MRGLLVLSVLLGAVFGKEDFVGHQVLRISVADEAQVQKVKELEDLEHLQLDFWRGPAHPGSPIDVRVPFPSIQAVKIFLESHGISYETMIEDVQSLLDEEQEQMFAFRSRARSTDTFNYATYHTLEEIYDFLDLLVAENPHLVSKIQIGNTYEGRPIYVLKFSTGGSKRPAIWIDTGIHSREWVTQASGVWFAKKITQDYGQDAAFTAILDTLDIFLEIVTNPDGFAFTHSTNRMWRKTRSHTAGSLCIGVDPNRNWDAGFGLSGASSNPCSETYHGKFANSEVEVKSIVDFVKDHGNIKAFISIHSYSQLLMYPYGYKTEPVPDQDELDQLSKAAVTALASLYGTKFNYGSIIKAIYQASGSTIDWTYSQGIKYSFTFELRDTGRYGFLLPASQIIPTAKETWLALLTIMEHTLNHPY
As to the kind of experiment: Stability of the compound in Tris buffer assessed as carboxypeptidase A (unknown origin)-mediated compound degradation at pH 7.5 at 37 degC after 4 hrs by UPLC analysis. It counts as ADME. Conditions: pH 7.5, 4 h. An outline of the steps: (§1)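 Peptide was incubated with or without carboxypeptidase A at 50:1 (w/w) in 50 mM Tris/100 mM NaCl pH 7.5 at 37 °C for up to 6 h. Collected peaks were checked by MALDI-TOF, and stability was judged from UPLC peak areas.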

A short description of series [1]: Stability of the compound in NH4HCO3 buffer assessed as trypsin (unknown origin)-mediated degradation at pH 7.8 at 37 degC after 1 hr by UPLC analysis. Conditions: human, pH 7.8, 1 h. It counts as ADME.
Series [2] can be described thus: (§2) Stability of the compound in 100 mM sodium citrate buffer assessed as pepsin (unknown origin)-mediated compound degradation by measuring intact compound level at pH 2.5 at 37 degC after 4 hrs by UPLC analysis. It counts as ADME. Conditions: human, buffer, pH 2.5, 4 h.
Series [3] addresses T2, Carboxypeptidase A1 (Bos taurus) (UniProt P00730).
T2 sequence (whole entry): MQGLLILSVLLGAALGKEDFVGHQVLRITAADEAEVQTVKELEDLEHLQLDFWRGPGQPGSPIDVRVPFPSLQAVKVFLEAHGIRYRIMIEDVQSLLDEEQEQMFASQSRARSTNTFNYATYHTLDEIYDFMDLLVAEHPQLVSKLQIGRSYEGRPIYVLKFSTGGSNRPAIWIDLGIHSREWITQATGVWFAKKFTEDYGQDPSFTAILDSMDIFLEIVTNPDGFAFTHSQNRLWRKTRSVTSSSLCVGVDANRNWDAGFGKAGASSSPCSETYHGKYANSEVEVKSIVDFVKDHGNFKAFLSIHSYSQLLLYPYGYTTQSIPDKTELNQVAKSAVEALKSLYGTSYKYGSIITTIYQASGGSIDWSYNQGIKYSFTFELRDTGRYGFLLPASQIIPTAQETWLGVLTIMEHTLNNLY
The series can be described thus: Inhibition of bovine carboxypeptidase A using N-(4-methoxyphenylazoformyl)phenylalanine as substrate at 0.1 to 100 uM. The method in brief:
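Peptide at 0.1–100 µM was combined with 0.1 mM N-(4-methoxyphenylazoformyl)phenylalanine substrate. The reaction was started with 25 nM bovine carboxypeptidase A, and substrate hydrolysis was followed at 350 nm.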

Series [4] is described as follows: Hemolytic activity in human type O+ erythrocytes up to 10 uM after 4 hrs by spectrophotometric analysis. It counts as ADME, cell-based. Conditions: erythrocyte. An outline of the steps: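 Erythrocytes came from fresh type O+ blood of a healthy volunteer. Cells were pelleted at 1000 rpm for 15 min, washed three times in PBS and diluted 100X in PBS. Peptide at various concentrations was mixed with an equal volume of cells for 4 h at 37 °C. Plates were spun at 1000 rpm for 5 min and supernatant absorbance read at 415 nm. Controls were 0.1% Triton X-100 and PBS.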

The next series concerns pepsin. The description is as §2. It counts as ADME. Conditions: human, pepsin in 100 mM sodium citrate buffer, pH 2.5; read-out: Stability.
For a further series, the target named is T3, carboxypeptidase A (Homo sapiens, UniProt P15085).
T3 sequence (P15085 whole entry): T1 sequence (P15085 whole entry)
As to the kind of experiment: Stability of the compound in Tris buffer assessed as carboxypeptidase A (unknown origin)-mediated compound degradation by measuring intact compound level at pH 7.5 at 37 degC after 6 hrs by UPLC analysis. It counts as ADME. Conditions: read-out: Stability. The method in brief: as §1

The next series has as its system HUVEC. The series can be described thus: Cytotoxicity against HUVEC at 10 uM after 24 hrs by Presto Blue-based cell viability assay. Conditions: human. An outline of the steps:
(§3)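 Cells were seeded at 8 x 10^3 per well in DMEM with 10% FBS and 1% penicillin/streptomycin, at 37 °C under 5% CO2. After 24 h, peptide was added at 0.01–10 µM in triplicate for 24 h. PrestoBlue was then added for 1 h at 37 °C and absorbance read at 570 nm. Controls were 1% Triton X-100 and PBS.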

Series [5] in a line: Stability of the compound in boiling water assessed as compound remaining after 1 hr by UPLC analysis. It counts as physicochemical. Conditions: read-out: Stability.
In the next series the test system is Vero. As to the kind of experiment: Cytotoxicity against African green monkey Vero cells at 10 uM after 24 hrs by Presto Blue-based cell viability assay. Conditions: chlorocebus sabaeus. The method in brief: as §3
Another series has as its system Staphylococcus aureus. The series can be described thus: Antibacterial activity against Staphylococcus aureus ATCC 12600 up to 100 uM by radial diffusion assay. It counts as functional, organism-based. The method in brief:
(§4)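 Radial diffusion assay under low-salt conditions (10 mM Na3PO4). Strains were grown in trypticase soy broth. D4R peptide dendrimer was the positive control.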

A further series concerns trypsin. The series can be described thus: Stability of the compound in NH4HCO3 buffer assessed as trypsin (unknown origin)-mediated degradation by measuring intact compound level at pH 7.8 at 37 degC after 8 hrs by UPLC analysis. Conditions: human, read-out: Stability. It counts as ADME.
The test system of a further series is Escherichia coli. As to the kind of experiment: Antibacterial activity against Escherichia coli ATCC 25922 up to 100 uM by radial diffusion assay. It counts as functional, organism-based. The method in brief:
as §4

The test system of another series is Candida albicans. The series can be described thus: Antifungal activity against Candida albicans 11006 up to 100 uM by radial diffusion assay. It counts as functional, organism-based. The method in brief: as §4

Take `CC(C)C[C@H](NC(=O)[C@H](CCCNC(=N)N)NC(=O)CNC(=O)[C@H](CCCNC(=N)N)NC(=O)[C@H](CCCNC(=N)N)NC(=O)[C@H](Cc1ccc(O)cc1)NC(=O)[C@H](CC(C)C)NC(=O)[C@@H](N)CCCNC(=N)N)C(=O)N[C@@H](Cc1ccc(O)cc1)C(=O)N[C@@H](CCCNC(=N)N)C(=O)N[C@@H](CCCNC(=N)N)C(=O)N[C@@H](CC(N)=O)C(=O)N[C@@H](Cc1cnc[nH]1)C(=O)N[C@H](C(=O)O)C(C)C` (H-RLYRRGRLYRRNHV-OH): the Stability entry (at Carboxypeptidase A1; in series [1]; in series [2]) was “Unstable” each time.
Turning to `CC[C@H](C)[C@H](NC(=O)[C@@H](NC(=O)[C@H](CC(N)=O)NC(=O)[C@@H]1CSSC[C@@H]2NC(=O)[C@H](CC(=O)O)NC(=O)[C@H](CO)NC(=O)[C@H](CC(N)=O)NC(=O)[C@H](CO)NC(=O)[C@H](CCCNC(=N)N)NC(=O)[C@@H]3CSSC[C@H](NC(=O)[C@H]([C@@H](C)CC)NC(=O)[C@H](CCCNC(=N)N)NC(=O)[C@H](Cc4c[nH]c5ccccc45)NC(=O)[C@H]([C@@H](C)CC)NC(=O)[C@H]([C@@H](C)CC)NC(=O)[C@H](CC(N)=O)NC2=O)C(=O)N[C@@H](CCCNC(=N)N)C(=O)N[C@@H](CC(=O)O)C(=O)NCC(=O)N[C@@H](CSSC[C@H](NC(=O)[C@H](CC(C)C)NC(=O)[C@@H](N)CCC(N)=O)C(=O)N[C@@H](CC(C)C)C(=O)N[C@@H](CCC(N)=O)C(=O)N3)C(=O)N1)C(C)C)C(=O)O` (H-QLCLQCRSNSDCNIIWRICRDGCCNVI-OH; disulfide 3-23, 6-19, 12-24), in [3], the inhibition entry is “inactive”. Moreover, the Activity result (in series [4]; with HUVEC; with Vero) was “Non-toxic” each time. For the same compound, the remaining at 4 h in the series on pepsin was more than 90%. The remaining at 6 h at carboxypeptidase A is more than 90%. The remaining at 1 h in series [5] was determined as 96%. Also, the outcome in the series on Staphylococcus aureus, with Escherichia coli and in the series on Candida albicans was inactive. For the same compound, in the series with trypsin, the remaining at 8 h turned out to be 73%.
On to `CC(C)C[C@H](NC(=O)[C@@H]1CCCN1C(=O)[C@H](CO)NC(=O)[C@H](Cc1ccccc1)NC(=O)CNC(=O)[C@@H]1CCCN1C(=O)[C@@H]1CCCN1C(=O)[C@H](CCCN=C(N)N)NC(=O)[C@@H](N)CCCCN)C(=O)O`, for which the Stability result (at Carboxypeptidase A1; in series [1]; in series [2]) was “Unstable” throughout.
